Results on five compounds are retold here after ChEMBL document CHEMBL4732224, “Structure activity refinement of phenylsulfonyl piperazines as antimalarials that block erythrocytic invasion” (Eur J Med Chem, 2021).

Data set [1] has as its system Plasmodium falciparum. Put plainly: Antimalarial activity against Plasmodium falciparum 3D7 incubated for 72 hrs by LDH assay. It counts as functional, organism-based. The note with it: 3D7, 72 h. An outline of the steps:
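Asexual blood-stage P. falciparum 3D7 parasites were cultured with compound for 72 h, and viability was read by lactate dehydrogenase (LDH) activity.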

Data set [2] concerns HepG2. Put plainly: Cytotoxicity against human HePG2 cells assessed as growth inhibition after 48 hrs by Cell Titer-Glo assay. It counts as cell-based. The note with it: HepG2, 48 h. On the technique in general: In ATP-based viability assays light output follows the ATP content of the culture.
The nature of data set [3]: Solubility of compound in PBS at pH 6.5 by nephelometric analysis. The class given is physicochemical.
For data set [4], the system named is Plasmodium falciparum. The data set is described as follows: Antimalarial activity against asexual blood stages of Plasmodium falciparum 3D7 infected in human RBC by Live cell microscopic method. The class given is functional, organism-based. The note with it: 3D7, Erythrocyte.
A short description of data set [5]: Intrinsic clearance in mouse liver microsomes at 1 uM in presence of NADPH measured up to 60 mins by LC-MS analysis. The note with it: read-out: CLH. The class given is ADME, Microsome.
Data set [6] relates to Plasmodium knowlesi. Put plainly: Antimalarial activity against asexual blood stage of Plasmodium knowlesi YHI assessed as reduction in cell viability after 48 hrs by EtBr staining based flow cytometric analysis. The class given is functional, organism-based.
Data set [7] concerns Plasmodium falciparum. Put plainly: Antimalarial activity against asexual blood stage of Plasmodium falciparum 3D7 assessed as reduction in cell viability after 72 hrs by EtBr staining based flow cytometric analysis. It counts as functional, organism-based. The note with it: 3D7, 72 h.
In data set [8] the test system is Plasmodium falciparum. Put plainly: Antimalarial activity against asexual blood stage of Mefloquine-resistant Plasmodium falciparum W2mef assessed as reduction in cell viability after 72 hrs by EtBr staining based flow cytometric analysis. The class given is functional, organism-based.
The test system of data set [9] is Plasmodium falciparum. Put plainly: Antimalarial activity against asexual blood stage of chloroquine-resistant Plasmodium falciparum Dd2 assessed as reduction in cell viability after 72 hrs by EtBr staining based flow cytometric analysis. The note with it: Dd2, 72 h. The class given is functional, organism-based. (In general: Flow cytometry measures light scatter and fluorescence of single cells or particles in a stream.)

Data set [10] concerns Plasmodium falciparum. Put plainly: Antimalarial activity against asexual blood stage of chloroquine-resistant Plasmodium falciparum 7G8 assessed as reduction in cell viability after 72 hrs by EtBr staining based flow cytometric analysis. It counts as functional, organism-based. The note with it: 7G8, 72 h.
Data set [11] concerns Plasmodium falciparum. Put plainly: Antimalarial activity against asexual blood stage of artemisinin-resistant Plasmodium falciparum Cam3.12539T cambodian isolate assessed as reduction in cell viability after 72 hrs by EtBr staining based flow cytometric analysis. The note with it: Cam3.12539T cambodian isolat. It counts as functional, organism-based.
In data set [12] the test system is Plasmodium falciparum. The data set is described as follows: Antimalarial activity against Plasmodium falciparum NF54 early stage (1 to 3) expressing Pfs16-LUC-GFP assessed as growth inhibition by high content imaging assay. It counts as functional, organism-based.
In data set [13] the test system is Plasmodium falciparum. Put plainly: Antimalarial activity against Plasmodium falciparum NF54 early stage (1 to 3) expressing Pfs16-LUC-GFP assessed as growth inhibition at 20 uM by high content imaging assay relative to control. It counts as functional. The note with it: read-out: GI.
Data set [14] concerns Plasmodium falciparum. The data set is described as follows: Antimalarial activity against Plasmodium falciparum NF54 late stage ([…]) expressing Pfs16-LUC-GFP assessed as growth inhibition by high content imaging assay. It counts as functional, organism-based.
Data set [15] concerns Plasmodium falciparum. The data set is described as follows: Antimalarial activity against Plasmodium falciparum NF54 late stage ([…]) expressing Pfs16-LUC-GFP assessed as growth inhibition at 20 uM by high content imaging assay relative to control. The class given is functional. The note with it: read-out: GI.
Data set [16] concerns Plasmodium falciparum. Put plainly: Antimalarial activity against schizonts stage of Plasmodium falciparum D10 expressing GFP infected in human RBC assessed as reduction in merozoites invade to RBC at 4 times of EC90 concentration after 6 hrs by flow cytometric analysis. It counts as functional, organism-based.
Data set [17] relates to Plasmodium falciparum. Put plainly: Antimalarial activity against schizonts stage of Plasmodium falciparum D10 expressing GFP infected in human RBC assessed as reduction in ring stage formation at 4 times of EC90 concentration after 6 hrs by flow cytometric analysis. The class given is functional, organism-based.
Data set [18] deals with Plasmodium falciparum. The data set is described as follows: Antimalarial activity against schizonts stage of Plasmodium falciparum D10 expressing PEXEL-Nluc infected in human RBC assessed as reduction in invasion at 5 times of EC90 concentration preincubated for 30 mins followed by compound wash out and measured after 24 hrs by luminometric method. It counts as functional, organism-based.

Data set [19] in a line: Selectivity ratio of IC50 for antimalarial activity against asexual blood stage of chloroquine-resistant Plasmodium falciparum 7G8 to IC50 for antimalarial activity against asexual blood stage of Plasmodium falciparum 3D7. The class given is functional.

Converted amounts (≈) assume the structure as drawn. The source made the active and inactive calls. No cut-off for these calls is given here.

Usually EC50 stands for the concentration at which the effect is half-maximal. What is called solubility (kinetic) is solubility judged after dilution from a stock solution rather than from solid. Regarding `C[C@@H](C(=O)N1CCCC1)N1CCN(S(=O)(=O)c2ccc(C(C)(C)C)cc2)CC1`, the values for the EC50 in data set [1] and in data set [2] were 300 nM and > 40000 nM, respectively. Moreover, the solubility (kinetic) in data set [3] was determined as 25 µM (≈ 10.2 µg/mL).
Take `CC(C(=O)N1CCCC1)N1CCN(S(=O)(=O)c2ccc(C(C)(C)C)cc2)CC1` (configuration not stated): the values for the EC50 in data set [4], in [1] and in [2] were 900 nM, 690 nM and > 40000 nM, respectively. For the same compound, the CLint scaled at 1 µM in data set [5] was > 2100 mL/min/kg.
With `CC(C(=O)N1CCc2ccccc2C1(C)C)N1CCN(S(=O)(=O)c2ccc(C(C)(C)C)cc2)CC1` (configuration not stated), the EC50 in [1] amounted to 180 nM; in [2], 31000 nM. In data set [5], the microsomal CLint at 1 µM is > 866 µL/min/mg. The kinetic solubility in data set [3] is < 1.6 µM.
On to `C[C@@H](C(=O)N1CC2CC2C1)N1CCN(S(=O)(=O)c2ccc(C(C)(C)C)cc2)CC1` (some centres not stated), for which the EC50 was 130 nM in [1]; > 40000 nM in [2]; 140 nM in data set [6]; 30 nM in data set [7]; 60 nM in data set [8]; 70 nM in [9]. Moreover, the EC50 is 80 nM in [10], 60 nM in [11], > 10000 nM in [12] and > 10000 nM in data set [14]. Moreover, the inhibition of growth at 20 µM in data set [13] was determined as 44%; in data set [15], 36%. In addition, the outcome in data set [16], in data set [17] and in data set [18] was Active.
With `C[C@@H](C(=O)N1CCCCC1)N1CCN(S(=O)(=O)c2ccc(C(C)(C)C)cc2)CC1`, the EC50 in [1] was 200 nM; in [2] it was > 40000 nM; in [6], 1300 nM; in data set [7], 610 nM; in [8], 490 nM; in data set [9] it was 860 nM. The half-maximal effective concentration (EC50) in data set [10] was 5100 nM; in data set [11] it was 1300 nM; in [12], > 10000 nM; in data set [14], > 10000 nM. For the same compound, the values for the inhibition of growth at 20 µM in [13] and in [15] were 49% and 41%, respectively. The result in data set [16], in [17] and in [18] was Active. Also, in data set [19], the Ratio IC50 worked out at 8.
